Test results as given in article PMC3914721 (Biochemistry, 2013).
Several values for one entry are separate records, joined by “and”; a condition that tells them apart may be missing. Equal entries are not always repeated. Where two headings read alike, the source gives them in different places.

Assays:
Ms sGC β1 (1–380) = assay: Soret band shift on YC-1 addition; assay type: binding, Manduca sexta; details: CO-saturated protein
lysozyme = assay: Fluorescence anisotropy of YC-1; assay type: binding; details: 2 μM YC-1, 20 °C
sGC = details: cited from earlier work
β1 PAS domain = assay: Fluorescence anisotropy of YC-1; assay type: binding, Manduca sexta; details: 2 μM YC-1, 20 °C; likely non-specific
Bt sGC (full length) [1] = details: read-out: Kd^YC-1′, +CO; measured in the presence of GTP; cited from earlier work
Ms sGC-NT = Ms sGC-NT (Manduca sexta, UniProt O77106); assay: Stimulator binding to Ms sGC-NT constructs, summary over constructs and methods; details: for Effect of α1 H-NOX removal on stimulator binding (Ms sGC-NT21 vs Ms sGC-NT13): unliganded proteins
Ms sGC-NT21-CO = Ms sGC-NT21-CO (Manduca sexta, UniProt O77106); assay: Soret band shift titration of CO-saturated protein; assay type: binding
Ms sGC β1(1–380) = molecular target: T1, Ms sGC β1(1–380) (Manduca sexta, UniProt O77106); assay: CO titration monitoring the CO-bound Soret band; assay type: binding; details: for Kd: read-out: Kd^CO
T1 sequence (O77106 1-380): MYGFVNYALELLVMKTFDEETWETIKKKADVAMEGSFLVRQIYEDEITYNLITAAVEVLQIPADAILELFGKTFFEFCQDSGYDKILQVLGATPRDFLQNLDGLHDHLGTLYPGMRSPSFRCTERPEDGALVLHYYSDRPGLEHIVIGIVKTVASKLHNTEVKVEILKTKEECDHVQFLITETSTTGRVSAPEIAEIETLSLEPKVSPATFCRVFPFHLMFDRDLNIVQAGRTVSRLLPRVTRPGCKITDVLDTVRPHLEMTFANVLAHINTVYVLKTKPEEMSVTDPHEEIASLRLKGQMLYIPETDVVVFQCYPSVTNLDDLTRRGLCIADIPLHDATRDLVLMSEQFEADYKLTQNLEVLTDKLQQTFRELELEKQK
Method in brief: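 Ms β1(1–380) was expressed in E. coli Rosetta pLysS with 25 μM δ-aminolevulinic acid. It was purified by anion exchange, Ni-NTA (EDTA elution) and S200 gel filtration, where it ran as a monomer, then prepared in Ar-purged buffer with excess dithionite. CO from a saturated solution was titrated into a septum-capped 10 cm cuvette, the CO-bound Soret band was followed, and data were fit to a single-site saturation model.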

Ms sGC-NT21 [2] = molecular target: T2, Ms sGC-NT21 (Manduca sexta, UniProt O77106); assay: CO titration monitoring the CO-bound Soret band; assay type: binding; details: for Kd^CO/Kd^CO′ cooperativity factor: ratio of CO dissociation constants without and with compound
Method in brief: (§1)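 CO titrations were run at room temperature in 50 mM potassium phosphate pH 7.4, 100 mM KCl, 5% glycerol, at several YC-1 concentrations (0–50 μM). NT21 used a 10 cm cuvette with 0.1 μM protein; NT13 used a 1 cm cuvette with 1 μM protein. A four-state cooperative model was globally fit to normalized absorbance changes at 423 and 433 nm, giving Ka^CO, Ka^YC-1 and Kint. Kd^CO′ is the inverse of Ka^CO·Kint.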

Ms sGC-NT21 [3] = molecular target: T2, Ms sGC-NT21; assay type: binding; details: for Kint (CO) cooperativity factor: from global fitting
Ms sGC-NT13 [4] = molecular target: T3, Ms sGC-NT13 (Manduca sexta, UniProt O77106); assay: CO titration monitoring the CO-bound Soret band; assay type: binding; details: for Kd^CO/Kd^CO′ cooperativity factor: ratio of CO dissociation constants without and with compound
Method in brief: as §1

Ms sGC α1 PAS = molecular target: T4, Ms sGC α1 PAS (Manduca sexta, UniProt O77105); assay: Fluorescence anisotropy of YC-1; assay type: binding
T4 sequence (O77105 279-404): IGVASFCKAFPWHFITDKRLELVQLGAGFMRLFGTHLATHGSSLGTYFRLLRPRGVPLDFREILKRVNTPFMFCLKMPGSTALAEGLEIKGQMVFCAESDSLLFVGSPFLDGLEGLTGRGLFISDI

Ms sGC-NT13 [5] = molecular target: T3, Ms sGC-NT13; assay type: binding
Ms sGC-NT13-CO = Ms sGC-NT13-CO (Manduca sexta, UniProt O77106); assay: Soret band shift titration of CO-saturated protein; assay type: binding
Bt sGC β1(1–359) = molecular target: T5, Bt sGC β1(1–359) (Bos taurus, UniProt P16068); assay: CO titration monitoring the CO-bound Soret band; assay type: binding, Bos taurus (bovine); details: read-out: Kd^CO; no stimulator; 1 μM protein
T5 sequence (P16068 1-359): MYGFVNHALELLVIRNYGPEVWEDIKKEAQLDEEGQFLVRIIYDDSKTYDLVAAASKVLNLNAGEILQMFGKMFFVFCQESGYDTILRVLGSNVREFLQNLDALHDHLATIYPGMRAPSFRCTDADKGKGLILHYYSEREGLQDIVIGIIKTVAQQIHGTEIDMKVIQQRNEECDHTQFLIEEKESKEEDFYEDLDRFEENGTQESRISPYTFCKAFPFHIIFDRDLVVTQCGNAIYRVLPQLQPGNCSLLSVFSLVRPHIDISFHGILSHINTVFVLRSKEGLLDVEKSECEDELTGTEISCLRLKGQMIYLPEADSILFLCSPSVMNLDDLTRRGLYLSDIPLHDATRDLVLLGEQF
Method in brief: (§2)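 CO from a saturated solution was added by gas-tight syringe to protein in septum-capped 1 or 10 cm cuvettes. The appearance of the CO-bound Soret absorption band was followed, and data were fit to a single-site saturation ligand-binding model.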

Bt sGC (full length) [6] = details: read-out: Kd^CO, no stimulator, cited from earlier work
[7] = molecular target: heterodimeric sGC proteins; assay: CO binding to heterodimeric sGC proteins, summary over constructs; design: species or system Manduca sexta; details: read-out: Kd^CO, range over heterodimeric proteins; absence of YC-1
Method in brief: as §2

Ms sGC-NT19 = details: read-out: Kd^CO; no stimulator; ref 43; cited from earlier work
Ms sGC-NT2 = details: read-out: Kd^CO, no stimulator, cited from earlier work
Bt sGC β1(1–197) = molecular target: T6, Bt sGC β1(1–197) (Bos taurus, UniProt P16068); assay: CO titration monitoring the CO-bound Soret band; assay type: binding, Bos taurus (bovine)
T6 sequence (P16068 1-197): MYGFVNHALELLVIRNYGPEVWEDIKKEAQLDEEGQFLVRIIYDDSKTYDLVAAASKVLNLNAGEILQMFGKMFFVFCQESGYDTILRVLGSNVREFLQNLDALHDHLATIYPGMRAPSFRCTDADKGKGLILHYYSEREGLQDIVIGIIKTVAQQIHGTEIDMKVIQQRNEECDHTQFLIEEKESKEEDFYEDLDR
Method in brief: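 Bovine β1 H-NOX construct was expressed in E. coli BL21(DE3)pRIPL with δ-aminolevulinic acid and ferric citrate. It was purified by Q-FF, S75 and second Q-FF chromatography and prepared in Ar-purged buffer with excess dithionite. CO from a saturated solution was titrated by gas-tight syringe into the septum-capped cuvette while the CO-bound Soret band was followed. Data were fit to a single-site saturation model.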

Hs sGC (full length) = details: read-out: Kd^CO; no stimulator; ref 77; cited from earlier work
[8] = tested on: pre-constricted aortic rings; details: read-out: EC50 to stimulate sGC in pre-constricted aortic rings; cited from earlier work

OCc1ccc(-c2nn(Cc3ccccc3)c3ccccc23)o1 [YC-1]
Shift in Soret band maxima upon YC-1 binding (Ms sGC β1 (1–380)): not observed | Binding of YC-1 by fluorescence anisotropy (lysozyme): not for lysozyme | Stimulation of sGC (sGC; in the absence of NO): two- to four-fold | Activation of sGC (sGC; synergistically with CO or NO): several hundred fold | Binding of YC-1 by fluorescence anisotropy (β1 PAS domain): weak signal | Kd (Bt sGC (full length) [1]): ~8 µM | Kd (Ms sGC-NT; Kd, CO complexes (presence of CO), over constructs, Ms sGC-NT13 and Ms sGC-NT21): 0.6 to 1.1 µM and ~1 µM | Effect of α1 H-NOX removal on stimulator binding (Ms sGC-NT21 vs Ms sGC-NT13) (Ms sGC-NT): ~ 2 fold | Kd (Ms sGC-NT21-CO): 0.6 ± 0.1 µM | Kint, cooperativity in CO binding (Ms sGC β1(1–380); any of the constructs missing the α1 chain): ~ 1 | Tightening of the CO dissociation constant upon YC-1 binding (Ms sGC-NT21 [2]; 50 μM YC-1): 10 fold | Kd^CO/Kd^CO′ cooperativity factor (Ms sGC-NT21 [2]): 11 ± 1 | Kint (CO) cooperativity factor (Ms sGC-NT21 [3]): 14 and 13.8 ± 0.3 | Kd^CO/Kd^CO′ cooperativity factor (Ms sGC-NT13 [4]): 19 ± 3 | Solubility in aqueous buffer (Aqueous solubility): poor solubility | Kd (Ms sGC α1 PAS): > 100 µM | Kint (CO) cooperativity factor (Ms sGC-NT13 [5]; from global fitting): 19 and 19 ± 2 | Kd (Ms sGC-NT13-CO): 0.8 ± 0.1 µM

[C-]#[O+] [CO]
Kd (Bt sGC β1(1–359)): 15 ± 4 µM | Kd (Bt sGC (full length) [6]; ref 51): 127 µM | Kd (Bt sGC (full length) [6]; ref 76): 97 µM | Kd (Ms sGC β1(1–380); absence of the alpha chain): ~0.2 µM | Kd (Ms sGC β1(1–380); no stimulator, 10 cm cuvette, 0.1 μM protein): ~0.2 µM and 0.2 µM | Fold enhancement of CO binding on complete removal of the α1 chain (Ms sGC β1(1–380); vs heterodimeric Ms sGC): 265 fold | Kd (Ms sGC-NT21 [2]; read-out: Kd^CO, no stimulator, 10 cm cuvette, 0.1 μM protein): 2.2 ± 0.2 µM | Fold tighter CO binding than Ms sGC proteins containing the α1 H-NOX domain (Ms sGC-NT21 [2]; removal of the α1 H-NOX domain): 20–40 fold and 24 fold | Kd (Ms sGC-NT13 [4]; read-out: Kd^CO, no stimulator, 1 μM protein): 53 ± 4 µM | Kd [7]: 50 to 100 µM and 50 to 90 µM | Kd (Ms sGC-NT19): 50 ± 3 µM | Kd (Ms sGC-NT2; ref 33): 77 ± 7 µM | Kd (Ms sGC-NT2; ref 43): 90 ± 9 µM | Fold less tight CO binding than Ms sGC β1(1–380) (Bt sGC β1(1–197)): ~ 8 fold | Kd (Bt sGC β1(1–197); read-out: Kd^CO, no stimulator, 1 cm cuvette, 0.5 μM protein): 1.6 ± 0.2 µM | Kd (Hs sGC (full length)): 260 µM

Nc1nc(-c2nn(Cc3ccccc3F)c3ncccc23)ncc1C1CC1 [BAY 41–2272]
Effect of α1 H-NOX removal on stimulator binding (Ms sGC-NT21 vs Ms sGC-NT13) (Ms sGC-NT): ~ 9 fold | Kd (Ms sGC-NT21-CO): 0.09 ± 0.02 µM | EC50 [8]: 0.3 µM | Kd^CO/Kd^CO′ cooperativity factor (Ms sGC-NT21 [2]): 31 ± 5 | Kd (Ms sGC-NT21 [3]): 0.03 ± 0.01 µM | Kint (CO) cooperativity factor (Ms sGC-NT21 [3]): 58 ± 7 | Kd^CO/Kd^CO′ cooperativity factor (Ms sGC-NT13 [4]): 212 ± 23 | Solubility in aqueous buffer (Aqueous solubility): poor solubility | Kd (Ms sGC-NT13 [5]; Kd^BAY, −NO/CO, estimated assuming linked equilibria: (Kd^CO/Kd^CO′) Kd^BAY′): 17 ± 3 µM | Kd (Ms sGC-NT13-CO): 0.08 ± 0.01 µM
